Measurements: ChEMBL document CHEMBL3098129, “Preparation and evaluation of deconstruction analogues of 7-deoxykalafungin as AKT kinase inhibitors” (Bioorg Med Chem Lett, 2014)

Experiments:
[1] = molecular target: cAMP-dependent protein kinase catalytic subunit alpha (Homo sapiens, UniProt P17612); assay: Inhibition of PKAalpha (unknown origin) using serine/threonine 01 peptide as substrate after 1 hr by FRET based Z'-LYTE assay
Summary of the method: (§1)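 Run with a commercial Z'-LYTE kit, a FRET read-out of the kinase phosphorylating a peptide substrate. It detects functional inhibition of kinase activity regardless of mechanism.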

[2] = molecular target: RAC-alpha serine/threonine-protein kinase (Homo sapiens, UniProt P31749); assay: Inhibition of recombinant AKT1 (unknown origin) using serine/threonine 06 peptide as substrate after 1 hr by FRET based Z'-LYTE assay; summary of the method: as §1
Sequence of RAC-alpha serine/threonine-protein kinase (P31749 whole entry): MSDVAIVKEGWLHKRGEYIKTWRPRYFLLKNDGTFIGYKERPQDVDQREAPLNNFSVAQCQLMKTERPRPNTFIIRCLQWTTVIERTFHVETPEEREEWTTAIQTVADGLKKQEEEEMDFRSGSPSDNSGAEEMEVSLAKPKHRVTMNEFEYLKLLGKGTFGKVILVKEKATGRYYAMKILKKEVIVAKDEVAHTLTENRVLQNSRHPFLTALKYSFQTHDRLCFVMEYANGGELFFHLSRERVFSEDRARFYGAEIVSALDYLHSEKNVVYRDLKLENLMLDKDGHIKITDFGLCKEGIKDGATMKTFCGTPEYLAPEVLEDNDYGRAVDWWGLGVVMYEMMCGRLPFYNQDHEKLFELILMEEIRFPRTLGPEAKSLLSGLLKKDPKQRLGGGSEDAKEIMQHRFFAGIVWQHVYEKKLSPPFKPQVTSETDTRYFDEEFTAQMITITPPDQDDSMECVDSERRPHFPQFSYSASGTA

Row | SMILES | IC50 [1] [µM] | IC50 [2] [µM]
1 | COC(=O)CC/C=C/C(=O)c1ccccc1 | > 100 | 13.7
2 | C=CC(=O)c1ccccc1 | > 100 | 12.3
3 | C[C@H]1O[C@@H]2CC(=O)O[C@@H]2C2=C1C(=O)c1ccccc1C2=O | > 100 | 0.28

Second part, the molecule after the results:

Row | IC50 [1] [µM] | IC50 [2] [µM] | SMILES
4 | 0.43 | 2.94 | O=C1C[C@@H](O)[C@@H](C2=CC(=O)c3ccccc3C2=O)O1
5 | > 100 | 50 | COC/C=C/C(=O)c1ccccc1
